Records with an inconclusive call do not appear.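 The calls were made as follows, unless noted: active = RAM network inhibition above 8.4% in each of two replicates, 3 SD over the compound average; inconclusive = above 8.4% inhibition in only one replicate; inactive = 8.4% inhibition or less in each replicate.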
Columns and labels:
[1] = OD615 S. cerevisiae growth inhibition, permissive medium, pilot counter-assay, permissive growth control for S. cerevisiae lifespan shortening project (AID 705;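 active = growth inhibition above 25% in both replicates, a cutoff set 3 SD above the mean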); details: OD615, 24 h, at 10 µM, stronger effect = higher value
How it was run: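 assay system = Saccharomyces cerevisiae strain carrying genetically modified DeaD replicative-lifespan system | medium = SC raffinose/galactose permissive medium | dosing = 10 µM single dose, 0.25% DMSO | schedule = 24 h compound exposure at 30 °C after 4 h pre-growth | measured by = OD at 615 nm | read-out basis = growth inhibition from lowered OD615 after 24 h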

[2] = Restrictive medium S. cerevisiae growth inhibition, OD615, pilot screen of yeast lifespan reduction project, restrictive growth control (AID 706;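 active = growth inhibition above a set limit, 3 SD over mean compound inhibition, in both replicates, cut at about 43% in these data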;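 also: modified DeaD lifespan yeast strain shifted to restrictive glucose medium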); details: OD615, 48 h, at 10 µM, stronger effect = higher value
How it was run: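 Buffer or medium: CSMM-D glucose medium. Material: genetically modified Saccharomyces cerevisiae, DeaD replicative lifespan assay strain. Times: 48 h compound exposure at 30 °C. Measured by: optical density at 615 nm.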

[3] = viability gain of MRP-1-high H69AR cells under doxorubicin, pilot screen, MRP-1 activator project, CellTiter-Glo, duplicate (AID 807;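 active = viability increase at or above a cutoff of the median across tested compounds plus 3 SD, cut at about 8.5% in these data, passing the limit was not always enough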;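 also: compound pretreatment 18-22 h then 72 h combined with doxorubicin; 0% = doxorubicin alone and 100% = vehicle without doxorubicin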); details: H69AR viability with doxorubicin, CellTiter-Glo luminescence; at 10 µM; stronger effect = higher value
[4] = growth suppression of beta-catenin knockout HCT116, pilot screen, human colon tumor cells (AID 823;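 active = cell viability at or below a set limit in both duplicate runs, the limit being the all-compound median minus 4 SD, cut at about 23% in these data, passing the limit was not always enough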;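 also: 0% = wells killed by 20 µM Hyamine and 100% = untreated DMSO cell wells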); details: CellTiter-Glo, 60 h, at 10 µM, stronger effect = lower value
[5] = growth suppression of PTEN-deleted HCT116, pilot screen, cell-based, HCT116 clonal line, CellTiter-Glo (AID 824;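 active = viability at or below 27.92% in each of two runs, the all-compound median minus 4 SD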;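 also: 0% = 20 µM Hyamine control and 100% = vehicle cell control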); details: 60 h, at 10 µM, stronger effect = lower value
[6] = inhibitors of the yeast RAM network, pilot screen, dse1pr::URA3 reporter, 5-FOA selection (AID 869;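 active = inhibition over a set limit, the all-compound mean plus 3 SD, in both replicate runs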;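 also: 0% = DMSO wells with no growth and 100% = 10 µM 1-NA-PP1 with full growth; RAM network block rescues cells from 5-FOA so hits raise OD615 growth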); details: S. cerevisiae dse1pr::URA3 5-FOA growth, OD615, 2 d; at 10 µM; stronger effect = higher value; strain carries analog-sensitive mutant Cbk1 kinase
[7] = RAM signaling pathway blockade in yeast – S. cerevisiae, Pdr1DBD-CYC8 efflux-inhibited sensitized strain, primary screen (AID 1298);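 also: 0% = DMSO untreated cells without growth and 100% = 10 µM 1-NA-PP1 full growth; higher means more yeast growth rescued from 5-FOA killing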; details: S. cerevisiae cbk1-as DSE1-URA3 strain, 5-FOA growth OD615, 2 d; at 50 µM; stronger effect = higher value

Cc1cc2oc(C(=O)NCc3ccncc3)c(C)c2cc1C
inactive: growth inhibition [1] -3.59% | growth inhibition [2] 10.7% | viability increase [3] 0.54% | viability [4] 96.4% | viability [5] 89.6% | inhibition [6] 0.7% | RAM network inhibition [7] -0.89%

O=C(CN1c2cccc3cccc(c23)S1(=O)=O)NCc1ccc2c(c1)OCO2
inactive: growth inhibition [1] -1.29% | growth inhibition [2] -6.94% | viability increase [3] -3.03% | viability [4] 89.2% | viability [5] 82.6% | inhibition [6] 1.05% | RAM network inhibition [7] 5.12%

Cc1cc(Nc2cc(F)ccc2C)n2ncnc2n1
inactive: growth inhibition [1] -2.42% | growth inhibition [2] 9.4% | viability increase [3] -0.28% | viability [4] 102% | viability [5] 97.3% | inhibition [6] 3.77% | RAM network inhibition [7] 4.19%

O=C(NC1CCCCC1)N1CCCc2ccccc21
inactive: growth inhibition [1] 2.93% | growth inhibition [2] -1.39% | viability increase [3] -4.89% | viability [4] 86.1% | viability [5] 84% | inhibition [6] 0.345% | RAM network inhibition [7] -1.17%

CCN1CCN(CC(=O)NC2CCCC2)C(=O)C1=O
inactive: growth inhibition [1] 5.56% | growth inhibition [2] -5% | viability increase [3] 0.46% | viability [4] 114% | viability [5] 94.9% | inhibition [6] 1.52% | RAM network inhibition [7] 1.79%

CCOc1cc(C#N)c(NC(=O)c2ccnn2C)cc1OCC
inactive: growth inhibition [1] 8.46% | growth inhibition [2] 2.96% | viability increase [3] -2.47% | viability [4] 82.3% | viability [5] 97.7% | inhibition [6] 0.55% | RAM network inhibition [7] 5.18%

Cc1onc(-c2ccccc2Cl)c1C(=O)NC1CCS(=O)(=O)C1 (stereo not drawn)
inactive: growth inhibition [1] -10% | growth inhibition [2] 1.32% | viability increase [3] 1.32% | viability [4] 103% | viability [5] 106% | inhibition [6] 2.96% | RAM network inhibition [7] 3.02%

CCS(=O)(=O)Nc1cc(-c2nc3cccnc3s2)ccc1C
inactive: growth inhibition [1] -6.48% | growth inhibition [2] 12.5% | viability increase [3] -3.94% | viability [4] 100% | viability [5] 82.8% | inhibition [6] 1.89% | RAM network inhibition [7] 5.32%

CC1CCc2nn(CC(=O)NCc3ccco3)cc2C1 (stereo not drawn)
inactive: growth inhibition [1] 8.89% | growth inhibition [2] 2.02% | viability increase [3] -3.13% | viability [4] 92.7% | viability [5] 88.2% | inhibition [6] 2.08% | RAM network inhibition [7] 5.3%

COc1cccc(C2CC(c3ccccc3OC)n3nc(N)nc3N2)c1 (stereo not drawn)
inactive: growth inhibition [1] -0.495% | growth inhibition [2] 6.87% | viability increase [3] -1.09% | viability [4] 98.1% | viability [5] 95.2% | inhibition [6] 1.06% | RAM network inhibition [7] 1.98%

CCOc1ccc2ccccc2c1C(=O)Nc1cc(=O)n(C)c(=O)n1C
inactive: growth inhibition [1] -8.05% | growth inhibition [2] -21.5% | viability increase [3] 0.11% | viability [4] 107% | viability [5] 94.4% | inhibition [6] 1.17% | RAM network inhibition [7] -1.04%

COc1ccc(C2C3=C(CC(c4ccco4)CC3=O)Nc3ccccc3N2C(C)=O)cc1 (stereo not drawn)
inactive: growth inhibition [1] -19% | growth inhibition [2] -16.4% | viability increase [3] -2.47% | viability [4] 93.5% | viability [5] 102% | inhibition [6] 1.25% | RAM network inhibition [7] 0.96%

CCC(=O)Nc1ccc(C(=O)c2ccccc2)cc1
inactive: growth inhibition [1] -6.81% | growth inhibition [2] -2.21% | viability increase [3] 2.97% | viability [4] 98.5% | viability [5] 97% | inhibition [6] 1.16% | RAM network inhibition [7] 2.9%

Cc1ccc(C)c(SCC(=O)OCC(=O)Nc2ccc(S(=O)(=O)N3CCOCC3)cc2)c1
inactive: growth inhibition [1] -20.4% | growth inhibition [2] -17.7% | viability increase [3] -1.73% | viability [4] 97.8% | viability [5] 92.9% | inhibition [6] 1.02% | RAM network inhibition [7] 5.86%

Cc1cc(C)nc(SCCCn2c(=O)[nH]c3ccccc32)n1
inactive: growth inhibition [1] -6.43% | growth inhibition [2] -7.19% | viability increase [3] 1.32% | viability [4] 99.9% | viability [5] 90.5% | inhibition [6] 1.02% | RAM network inhibition [7] 10.9%

CCOCCCn1cnc2c([nH]c3cc(OC)ccc32)c1=O
inactive: growth inhibition [1] -14.1% | growth inhibition [2] -13.8% | viability increase [3] -0.55% | viability [4] 95.8% | viability [5] 96.9% | inhibition [6] 1.41% | RAM network inhibition [7] 5.51%

CCOC(=O)N1CCN(C(=O)CSc2nc3c([nH]c4ccccc43)c(=O)n2C)CC1
inactive: growth inhibition [1] 1.46% | growth inhibition [2] -8.89% | viability increase [3] -4.86% | viability [4] 91.1% | viability [5] 82.2% | inhibition [6] 2.34% | RAM network inhibition [7] 3.41%

CCCCCCN=CC1=C(O)C(C(=O)OC)C(C)(C)CC1=O (stereo not drawn)
inactive: growth inhibition [1] -10.1% | growth inhibition [2] -3.98% | viability increase [3] 1.15% | viability [4] 95.1% | viability [5] 95.3% | inhibition [6] 0.93% | RAM network inhibition [7] 0.11%

COc1ccc(-c2nnc(SCC(=O)NC(C)c3ccccc3)o2)cc1OC (stereo not drawn)
inactive: growth inhibition [1] -1.92% | growth inhibition [2] -14.2% | viability increase [3] -1.24% | viability [4] 106% | viability [5] 96% | inhibition [6] 1.04% | RAM network inhibition [7] 1.77%

COc1cccc(OCC(=O)N(Cc2nc(-c3ccc(Cl)cc3)no2)C(C)C)c1
inactive: growth inhibition [1] -4.67% | growth inhibition [2] -2.81% | viability increase [3] 2.88% | viability [4] 91% | viability [5] 89.7% | inhibition [6] 3.32% | RAM network inhibition [7] 3.59%

Cc1cc(C)cc(N(CC(=O)NC2CC3CCC2C3)S(C)(=O)=O)c1 (stereo not drawn)
inactive: growth inhibition [1] -11.4% | growth inhibition [2] -10.6% | viability increase [3] -0.31% | viability [4] 90.4% | viability [5] 88% | inhibition [6] -0.04% | RAM network inhibition [7] 2.79%

C=CCn1c(SCCN2CCCCC2)nc2c1c(=O)[nH]c(=O)n2C
inactive: growth inhibition [1] -3.65% | growth inhibition [2] 6.96% | viability increase [3] -1.07% | viability [4] 109% | viability [5] 99.8% | inhibition [6] 1.17% | RAM network inhibition [7] 1.65%

O=C(OCC(=O)c1cccs1)c1ccc(NC(=O)c2ccco2)cc1
inactive: growth inhibition [1] -6.02% | growth inhibition [2] -19.9% | viability increase [3] -3.62% | viability [4] 96.9% | viability [5] 76.1% | inhibition [6] 0.87% | RAM network inhibition [7] 0.26%

CCCC(=O)Nc1nnc(-c2ccc(Cl)s2)o1
inactive: growth inhibition [1] -6.95% | growth inhibition [2] 2.92% | viability increase [3] -3.1% | viability [4] 95.6% | viability [5] 91.2% | inhibition [6] 1.61% | RAM network inhibition [7] 1.6%
